Data on 13 compounds can be found in ChEMBL document CHEMBL3352152, “Indolylmethylene benzo[h]thiazolo[2,3-b]quinazolinones: synthesis, characterization and evaluation of anticancer and antimicrobial activities” (Bioorg Med Chem Lett, 2014).

Where only a bound is given, the exact number is not on record here.

One test relates to Klebsiella pneumoniae. The test can be described thus: Antibacterial activity against Klebsiella pneumoniae MTCC 109 at 150 ug/ml after 24 hrs by agar well diffusion assay. It is filed as functional. As to conditions: MTCC 109, 24 h, read-out: IZ. In short, it runs like this: (§1)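 Agar well diffusion screen against the two Gram-positive strains (S. aureus, S. pyogenes) and the two Gram-negative strains (P. aeruginosa, K. pneumoniae). Streptomycin was the reference drug. Activity was read as zone of inhibition (mm).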
For orientation: A growth-free zone around the sample is the usual read-out of agar diffusion tests.

A further test deals with Pseudomonas aeruginosa. The test can be described thus: Antibacterial activity against Pseudomonas aeruginosa MTCC 4673 at 150 ug/ml after 24 hrs by agar well diffusion assay. It is filed as functional. To be noted: MTCC 4673, 24 h, read-out: IZ. A digest of the protocol:
as §1

A further test deals with Nakaseomyces glabratus. Nature of the test: Antifungal activity against Candida glabrata MTCC3019 at 150 ug/ml after 48 hrs by agar well diffusion method. It is filed as functional. As to conditions: MTCC3019, 48 h, read-out: IZ. A digest of the protocol: (§2)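 Antifungal screen by agar well diffusion against C. albicans, C. glabrata, A. niger and A. parasiticus. Clotrimazole was the standard drug. Activity was recorded as zone of inhibition (ZOI, mm).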

Another test concerns MCF7. The test can be described thus: Anticancer activity against human MCF7 cells assessed as cell viability after 48 hrs by MTT microcultured tetrazolium assay. It is filed as functional, cell-based. As to conditions: MCF7, 48 h. In short, it runs like this:
(§3)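 MTT-microcultured tetrazolium viability read-out in MCF-7 and HepG2 cells exposed to test samples. Surviving fraction was plotted against drug concentration to give survival curves, and IC50 was taken from these curves.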

The subject of another test is HepG2. Nature of the test: Anticancer activity against human HepG2 cells assessed as cell viability after 48 hrs by MTT microcultured tetrazolium assay. It is filed as functional, cell-based. To be noted: HepG2, 48 h. In short, it runs like this: as §3
The subject of the next test is Aspergillus parasiticus. Nature of the test: Antifungal activity against Aspergillus parasiticus MTCC 8850 at 150 ug/ml after 48 hrs by agar well diffusion method. It is filed as functional. As to conditions: MTCC 8850, 48 h, read-out: IZ. In short, it runs like this: as §2
The next test relates to Streptococcus pyogenes. The test can be described thus: Antibacterial activity against Streptococcus pyogenes MTCC 1926 at 150 ug/ml after 24 hrs by agar well diffusion assay. It is filed as functional. To be noted: MTCC 1926, 24 h, read-out: IZ. In short, it runs like this: as §1
A further test relates to Candida albicans. The test can be described thus: Antifungal activity against Candida albicans MTCC 183 at 150 ug/ml after 48 hrs by agar well diffusion method. It is filed as functional. As to conditions: MTCC 183, 48 h, read-out: IZ. In short, it runs like this:
as §2

Another test relates to Staphylococcus aureus. The test can be described thus: Antibacterial activity against Staphylococcus aureus MTCC 96 at 150 ug/ml after 24 hrs by agar well diffusion assay. It is filed as functional. To be noted: MTCC 96, 24 h, read-out: IZ. In short, it runs like this: as §1
The test system of a further test is Aspergillus niger. Nature of the test: Antifungal activity against Aspergillus niger MTCC 282 at 150 ug/ml after 48 hrs by agar well diffusion method. As to conditions: MTCC 282, 48 h, read-out: IZ. It is filed as functional. A digest of the protocol:
as §2

Usually IC50 stands for the concentration at which inhibition is half-maximal.

Turning to `COc1ccc(C2C3=C(N=c4s/c(=C\c5c(C)[nH]c6ccccc56)c(=O)n42)c2ccc(OC)cc2CC3)cc1` (stereo unspecified), the zone of inhibition at 150 µg/mL with Klebsiella pneumoniae stood at 8 mm; with Pseudomonas aeruginosa, 8 mm; in the test on Nakaseomyces glabratus, 8 mm; in the test on Aspergillus parasiticus, 10 mm; in the test on Streptococcus pyogenes it was 8 mm; in the test on Candida albicans, 8 mm. Also, the zone of inhibition at 150 µg/mL in the test with Staphylococcus aureus and with Aspergillus niger was 8 mm throughout. In addition, the 50% inhibitory concentration (IC50) in the test with MCF7 is 112 µM; in the test with HepG2, above 200 µM.
Consider `COc1ccc(C2C3=C(N=c4s/c(=C\c5c[nH]c6ccc(Br)cc56)c(=O)n42)c2ccc(OC)cc2CC3)cc1` (stereo unspecified), for which the zone of inhibition at 150 µg/mL in the test on Klebsiella pneumoniae was 8 mm; with Pseudomonas aeruginosa, 8 mm; in the test with Nakaseomyces glabratus, 12 mm; in the test on Aspergillus parasiticus it was 10 mm; in the test with Streptococcus pyogenes it was 8 mm; in the test on Candida albicans, 8 mm. For the same compound, the zone of inhibition at 150 µg/mL in the test with Staphylococcus aureus and in the test on Aspergillus niger was 8 mm each time. Also, the figures for the IC50 in the test with MCF7 and in the test on HepG2 were 7.72 µM and 8.6 µM, respectively.
`COc1cccc2c1C(=O)c1c(O)c3c(c(O)c1C2=O)C[C@@](O)(C(=O)CO)C[C@@H]3O[C@H]1C[C@H](N)[C@H](O)[C@H](C)O1` [DOXORUBICIN]: the 50% inhibitory concentration (IC50) in the test on HepG2 worked out at 1.1 µM.
As to `COc1ccc2c(c1)CCC1=C2N=c2s/c(=C\c3c[nH]c4ccccc34)c(=O)n2C1c1cccc([N+](=O)[O-])c1` (stereo unspecified), the zone of inhibition at 150 µg/mL in the test on Klebsiella pneumoniae, in the test on Pseudomonas aeruginosa, in the test with Nakaseomyces glabratus, in the test on Aspergillus parasiticus, in the test on Streptococcus pyogenes and with Candida albicans was 8 mm in each case. Besides, the zone of inhibition at 150 µg/mL in the test on Staphylococcus aureus worked out at 8 mm; in the test with Aspergillus niger it was 12 mm. Further, the results for the IC50 in the test with MCF7 and with HepG2 were above 200 µM and 70.3 µM, respectively.
Regarding `COc1ccc2c(c1)CCC1=C2N=c2s/c(=C\c3c[nH]c4ccc(Br)cc34)c(=O)n2C1c1ccc(Cl)cc1` (stereo unspecified), the zone of inhibition at 150 µg/mL came to 8 mm in the test on Klebsiella pneumoniae; 8 mm with Pseudomonas aeruginosa; 10 mm in the test with Nakaseomyces glabratus; 10 mm with Aspergillus parasiticus; 8 mm in the test on Streptococcus pyogenes; 8 mm with Candida albicans. Further, the results for the zone of inhibition at 150 µg/mL in the test with Staphylococcus aureus and with Aspergillus niger were 8 mm and 10 mm, respectively. The results for the 50% inhibitory concentration (IC50) in the test on MCF7 and in the test on HepG2 were 2.59 µM and 11.6 µM, respectively.
Regarding `O=c1/c(=C/c2c[nH]c3ccccc23)sc2n1C(c1cccc([N+](=O)[O-])c1)C1=C(N=2)c2ccccc2CC1` (stereo unspecified), the zone of inhibition at 150 µg/mL turned out to be 8 mm in the test on Klebsiella pneumoniae; 8 mm in the test with Pseudomonas aeruginosa; 10 mm in the test with Nakaseomyces glabratus; 12 mm in the test on Aspergillus parasiticus; 8 mm in the test with Streptococcus pyogenes; 8 mm in the test on Candida albicans. Besides, the zone of inhibition at 150 µg/mL was found to be 8 mm with Staphylococcus aureus and 12 mm in the test on Aspergillus niger. Also, the half-maximal inhibitory concentration (IC50) in the test with MCF7 is above 200 µM; with HepG2 it was 199 µM.
Consider `COc1ccc2c(c1)CCC1=C2N=c2s/c(=C\c3c(C)[nH]c4ccccc34)c(=O)n2C1c1cccc([N+](=O)[O-])c1` (stereo unspecified), for which the zone of inhibition at 150 µg/mL was determined as 14 mm in the test on Klebsiella pneumoniae; 13 mm in the test on Pseudomonas aeruginosa; 14 mm in the test on Nakaseomyces glabratus; 18 mm in the test on Aspergillus parasiticus; 15 mm with Streptococcus pyogenes; 17 mm in the test with Candida albicans. Besides, the zone of inhibition at 150 µg/mL with Staphylococcus aureus amounted to 16 mm; with Aspergillus niger it was 20 mm. For the same compound, the half-inhibitory concentration (IC50) in the test with MCF7 was above 200 µM; with HepG2, 94.5 µM.
Take `COc1ccc2c(c1)CCC1=C2N=c2s/c(=C\c3c(C)[nH]c4ccccc34)c(=O)n2C1c1ccc(F)cc1` (stereo unspecified): the zone of inhibition at 150 µg/mL in the test with Klebsiella pneumoniae turned out to be 16 mm; with Pseudomonas aeruginosa it was 13 mm; in the test on Nakaseomyces glabratus, 8 mm; in the test with Aspergillus parasiticus, 8 mm; in the test with Streptococcus pyogenes it was 8 mm; with Candida albicans, 8 mm. Moreover, the zone of inhibition at 150 µg/mL in the test with Staphylococcus aureus was found to be 13 mm; in the test with Aspergillus niger it was 12 mm. The concentration for half-maximal inhibition (IC50) was found to be 82.4 µM in the test with MCF7 and 73.8 µM in the test with HepG2.
In the case of `COc1ccc(C2C3=C(N=c4s/c(=C\c5c[nH]c6ccccc56)c(=O)n42)c2ccc(OC)cc2CC3)cc1` (stereo unspecified), the zone of inhibition at 150 µg/mL came to 15 mm in the test with Klebsiella pneumoniae; 8 mm with Pseudomonas aeruginosa; 20 mm with Nakaseomyces glabratus; 18 mm with Aspergillus parasiticus; 18 mm in the test on Streptococcus pyogenes; 18 mm in the test with Candida albicans. For the same compound, the zone of inhibition at 150 µg/mL amounted to 17 mm in the test on Staphylococcus aureus and 18 mm in the test on Aspergillus niger. The results for the IC50 in the test on MCF7 and with HepG2 were 54.4 µM and 61.1 µM, respectively.
Take `COc1ccc2c(c1)CCC1=C2N=c2s/c(=C\c3c(C)[nH]c4ccccc34)c(=O)n2C1c1ccc(Cl)cc1` (stereo unspecified): the zone of inhibition at 150 µg/mL is 8 mm in the test on Klebsiella pneumoniae; 8 mm in the test on Pseudomonas aeruginosa; 8 mm in the test with Nakaseomyces glabratus; 12 mm in the test on Aspergillus parasiticus; 8 mm with Streptococcus pyogenes; 8 mm in the test with Candida albicans. Further, the zone of inhibition at 150 µg/mL in the test on Staphylococcus aureus and in the test with Aspergillus niger was 8 mm throughout. The half-inhibitory concentration (IC50) in the test with MCF7 worked out at 61.9 µM; in the test with HepG2, 38.8 µM.
`COc1ccc(C2C3=C(N=c4s/c(=C\c5c[nH]c6ccc(OC)cc56)c(=O)n42)c2ccc(OC)cc2CC3)cc1` (stereo unspecified): the zone of inhibition at 150 µg/mL with Klebsiella pneumoniae came to 8 mm; in the test on Pseudomonas aeruginosa, 8 mm; in the test with Nakaseomyces glabratus, 8 mm; in the test with Aspergillus parasiticus, 10 mm; with Streptococcus pyogenes, 8 mm; in the test with Candida albicans, 8 mm. Moreover, the zone of inhibition at 150 µg/mL with Staphylococcus aureus worked out at 8 mm; in the test on Aspergillus niger, 14 mm. Further, the concentration for half-maximal inhibition (IC50) stood at 30.6 µM with MCF7 and 57.5 µM with HepG2.
As to `COc1ccc2c(c1)CCC1=C2N=c2s/c(=C\c3c[nH]c4ccc(C)cc34)c(=O)n2C1c1cccc([N+](=O)[O-])c1` (stereo unspecified), the zone of inhibition at 150 µg/mL with Klebsiella pneumoniae stood at 17 mm; in the test on Pseudomonas aeruginosa, 8 mm; with Nakaseomyces glabratus, 12 mm; in the test with Aspergillus parasiticus, 8 mm; with Streptococcus pyogenes, 17 mm; in the test on Candida albicans, 8 mm. The results for the zone of inhibition at 150 µg/mL in the test with Staphylococcus aureus and in the test with Aspergillus niger were 17 mm and 8 mm, respectively. The 50% inhibitory concentration (IC50) in the test on MCF7 was above 200 µM; with HepG2, 51.6 µM.
For `COc1ccc2c(c1)CCC1=C2N=c2s/c(=C\c3c[nH]c4ccc(Br)cc34)c(=O)n2C1c1ccc(F)cc1` (stereo unspecified), the zone of inhibition at 150 µg/mL came out at 18 mm with Klebsiella pneumoniae; 22 mm with Pseudomonas aeruginosa; 10 mm in the test with Nakaseomyces glabratus; 8 mm with Aspergillus parasiticus; 8 mm with Streptococcus pyogenes; 8 mm in the test on Candida albicans. Moreover, the zone of inhibition at 150 µg/mL with Staphylococcus aureus amounted to 22 mm; in the test on Aspergillus niger, 8 mm. Besides, the IC50 turned out to be 8.96 µM with MCF7 and 22.1 µM in the test with HepG2.
